Data as given in ChEMBL document CHEMBL1938286, “A concise synthesis of viscolin, and its anti-inflammatory effects through the suppression of iNOS, COX-2, ERK phosphorylation and proinflammatory cytokines expressions” (Eur J Med Chem, 2012).
Active and inactive are the calls of the source. No cut-off for these calls is given here.

Tests used:
[1] = system: RAW264.7; test: Antiinflammatory activity in mouse RAW264.7 cells assessed as inhibition of LPS-induced PGE2 production administered 1 hr before LPS challenge measured after 24 hrs by ELISA
[2] = system: Mus musculus; test: Antiinflammatory activity in ICR mouse assessed as decrease in carrageenan-induced serum TNFalpha level at 8 mg/kg, ip measured after 5 hrs; format: functional, organism-based; design: dose 8 mg/kg
Outline: (§1)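 Male ICR mice (18–25 g, n = 6 per group). Carrageenan was injected intraplantar into the paw, with drug given 30 min beforehand. Serum was collected at the 5th hr. Nitrite was measured colorimetrically by Griess reaction, and TNF-α by commercial ELISA. Data are mean ± SEM.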

[3] = system: Mus musculus; test: Antiinflammatory activity in carrageenan-stimulated ICR mouse assessed as reduction in COX2 immunoreactive cells at 8 mg/kg, ip measured after 5 hrs; format: functional, organism-based; design: dose 8 mg/kg
[4] = system: Mus musculus; test: Antiinflammatory activity in ICR mouse assessed as inhibition of carrageenan-induced hind paw edema at 8 mg/kg, ip measured after 4 hrs; format: functional, organism-based; design: dose 8 mg/kg
[5] = system: RAW264.7; test: Antiinflammatory activity in LPS-stimulated mouse RAW264.7 cells assessed as inhibition of iNOS protein expression after 24 hrs by Western blot analysis; format: functional, cell-based
[6] = system: Mus musculus; test: Antiinflammatory activity in carrageenan-stimulated ICR mouse assessed as effect on shape of collagen fiber at 8 mg/kg, ip measured after 5 hrs; format: functional, organism-based; design: dose 8 mg/kg
Outline: (§2)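 Male ICR mice were dosed 30 min before intraplantar carrageenan, and paw biopsies were taken 5 h later. Tissue was fixed in Dietric solution for 1 week at room temperature, dehydrated in graded ethanol and paraffin-embedded. 7-thickness sections were stained with hematoxylin–eosin or Van Gieson and examined by light microscopy.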

[7] = system: Mus musculus; test: Antiinflammatory activity in carrageenan-stimulated ICR mouse assessed as decrease in cellular infiltration to intercellular spaces at 8 mg/kg, ip measured after 5 hrs; format: functional, organism-based; design: dose 8 mg/kg
Outline: as §2

[8] = system: Mus musculus; test: Antiinflammatory activity in ICR mouse assessed as decrease in carrageenan-induced serum NO level at 8 mg/kg, ip measured after 5 hrs; format: functional, organism-based; design: dose 8 mg/kg
Outline: as §1

[9] = system: Mus musculus; test: Antiinflammatory activity in ICR mouse assessed as decrease in carrageenan-induced serum TNFalpha level at 8 mg/kg, ip; format: functional, organism-based; design: dose 8 mg/kg
Outline: as §1

[10] = system: Mus musculus; test: Antioxidant activity in carrageenan-stimulated ICR mouse assessed as increase in CAT activity at 8 mg/kg, ip measured after 5 hrs; format: functional; details: route intraperitoneal
Outline: (§3)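 Male ICR mice (n = 6 per group) received the drug 30 min before intraplantar carrageenan, and paw tissue was taken at the 5th hr. Total SOD was measured by inhibition of cytochrome c reduction, CAT by Aebi's method, and cytosolic GPx by Paglia–Valentine. Activities are in U/mg protein, given as mean ± SEM.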

[11] = system: Mus musculus; test: Antiinflammatory activity in ICR mouse assessed as decrease in carrageenan-induced serum TNFalpha level at 2 mg/kg, ip; format: functional, organism-based; design: dose 2 mg/kg
Outline: as §1

[12] = target: Mitogen-activated protein kinase 1 and 3 (ERK2 and ERK1) (Mus musculus) (UniProt P63085+Q63844); test: Inhibition of Erk1/2 phosphorylation in LPS-stimulated mouse RAW264.7 cells at 5 to 20 uM after 30 mins by Western blot analysis; format: cell-based
Sequence of Mitogen-activated protein kinase 1 and 3 (ERK2 and ERK1) (Mus musculus) (P63085 whole entry, looked up): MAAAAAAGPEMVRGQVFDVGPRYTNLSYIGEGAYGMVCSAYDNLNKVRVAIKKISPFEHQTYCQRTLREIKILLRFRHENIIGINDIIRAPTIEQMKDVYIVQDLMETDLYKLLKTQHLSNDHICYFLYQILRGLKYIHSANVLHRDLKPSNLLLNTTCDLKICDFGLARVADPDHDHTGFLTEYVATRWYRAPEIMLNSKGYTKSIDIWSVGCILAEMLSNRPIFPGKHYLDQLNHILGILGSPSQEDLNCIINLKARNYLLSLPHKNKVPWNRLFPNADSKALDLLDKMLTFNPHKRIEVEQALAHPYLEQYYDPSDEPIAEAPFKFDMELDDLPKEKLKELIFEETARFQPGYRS
Sequence of Mitogen-activated protein kinase 1 and 3 (ERK2 and ERK1) (Mus musculus) (Q63844 whole entry, looked up): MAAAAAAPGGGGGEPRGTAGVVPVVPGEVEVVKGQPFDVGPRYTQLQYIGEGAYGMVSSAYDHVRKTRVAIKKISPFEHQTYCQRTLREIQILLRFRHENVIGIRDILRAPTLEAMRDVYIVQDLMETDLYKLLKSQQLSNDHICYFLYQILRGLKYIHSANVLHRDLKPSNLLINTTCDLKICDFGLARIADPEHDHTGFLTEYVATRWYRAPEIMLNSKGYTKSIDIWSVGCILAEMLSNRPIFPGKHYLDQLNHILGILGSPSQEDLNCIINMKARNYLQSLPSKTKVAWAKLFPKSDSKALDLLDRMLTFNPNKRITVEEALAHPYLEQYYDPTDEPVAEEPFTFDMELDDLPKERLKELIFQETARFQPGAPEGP
Outline: (§4)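 RAW 264.7 cells were pretreated with test agent, then stimulated with LPS for 30 min. Phospho-ERK, phospho-JNK and phospho-p38 were assessed by Western blot: RIPA lysates, 30 µg protein, SDS-PAGE, PVDF, primary antibody overnight at 4 °C, HRP secondary and ECL detection.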

[13] = system: RAW264.7; test: Antiinflammatory activity in mouse RAW264.7 cells assessed as inhibition of LPS-induced TNFalpha production administered 1 hr before LPS challenge measured after 24 hrs by ELISA
[14] = system: Mus musculus; test: Antiinflammatory activity in carrageenan-stimulated ICR mouse assessed as decrease in number of inflammatory cells at 8 mg/kg, ip measured after 5 hrs; format: functional, organism-based; design: dose 8 mg/kg
Outline: as §2

[15] = system: RAW264.7; test: Antiinflammatory activity in mouse RAW264.7 cells assessed as inhibition of LPS-induced TNFalpha production at 20 uM administered 1 hr before LPS challenge measured after 24 hrs by ELISA
[16] = system: Mus musculus; test: Down regulation of iNOS protein expression in carrageenan-stimulated ICR mouse at 8 mg/kg, ip measured after 5 hrs by Western blot analysis; format: functional; details: route intraperitoneal
Outline: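 Male ICR mice (18–25 g, n = 6 per group) received intraplantar carrageenan. Paw tissue was taken 5 h after carrageenan. Lysates were made in RIPA buffer and 30 µg protein run on SDS-PAGE/PVDF immunoblot with ECL detection. Band intensities were quantified relative to the carrageenan-alone group across three independent experiments.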

[17] = system: RAW264.7; test: Antiinflammatory activity in mouse RAW264.7 cells assessed as inhibition of LPS-induced NO production administered 1 hr before LPS challenge measured after 24 hrs by Griess method; format: functional, cell-based
[18] = system: Mus musculus; test: Antiinflammatory activity in carrageenan-stimulated ICR mouse assessed as effect on connective tissue damage at 8 mg/kg, ip measured after 5 hrs; format: functional, organism-based; design: dose 8 mg/kg
Outline: as §2

[19] = system: Mus musculus; test: Antioxidant activity in carrageenan-stimulated ICR mouse assessed as increase in CAT activity at 4 mg/kg, ip measured after 5 hrs; format: functional; details: route intraperitoneal
Outline: as §3

[20] = system: Mus musculus; test: Antioxidant activity in carrageenan-stimulated ICR mouse assessed as increase in GPx activity at 4 mg/kg, ip measured after 5 hrs; format: functional; details: route intraperitoneal
Outline: as §3

[21] = system: Mus musculus; test: Antiinflammatory activity in carrageenan-stimulated ICR mouse assessed as decrease in intercellular spaces at 8 mg/kg, ip measured after 5 hrs; format: functional, organism-based; design: dose 8 mg/kg
Outline: as §2

[22] = target: MAP kinase p38 (Mus musculus) (UniProt P47811+O08911+Q9WUI1+Q9Z1B7); test: Inhibition of p38 phosphorylation in LPS-stimulated mouse RAW264.7 cells at 5 to 20 uM after 30 mins by Western blot analysis; format: cell-based
Outline: as §4

[23] = system: RAW264.7; test: Antiinflammatory activity in mouse RAW264.7 cells assessed as inhibition of LPS-induced PGE2 production at 10 uM administered 1 hr before LPS challenge measured after 24 hrs by ELISA
[24] = system: Mus musculus; test: Antiinflammatory activity in carrageenan-stimulated ICR mouse assessed as reduction in iNOS immunoreactive cells at 8 mg/kg, ip measured after 5 hrs; format: functional, organism-based; design: dose 8 mg/kg

IC50 [1]: 14.4 µM | inhibition [12]: Active | IC50 [13]: 17.3 µM | IC50 [17]: 17.8 µM | inhibition [22]: inactive
Compound: COc1cc(CCCc2c(OC)cc(O)c(OC)c2OC)ccc1O [VISCOLIN]
Activity [2]: Active | Activity [3]: Active | Activity [4]: Active | Activity [5]: Dose-dependent effect | Activity [6]: Active | Activity [7]: Active | Activity [8]: Active | Activity [9]: Active | Activity [10]: 4.98 U/mg | Activity [11]: Active | Activity [13]: Dose-dependent effect | Activity [14]: Active | Activity [15]: Active | Activity [16]: 63.6% | Activity [17]: Dose-dependent effect | Activity [18]: Active | Activity [19]: 4.28 U/mg | Activity [20]: 10.97 U/mg | Activity [21]: Active | Activity [23]: Active | Activity [24]: Active
